# Laboratory results published in publication PMC12064631 (Clinical Pharmacokinetics, 2025).
# “And” between values parts separate entries of the source, which are not always exact repeats. Equal entries are not always repeated. Where two headings read alike, the source gives them in different places.
# Assays:
# [1] = system: DPP‐2; conditions: cited from earlier work
# [2] = target: T1, DPP-4 (Homo sapiens, UniProt P27487); assay: Inhibition of plasma DPP-4 activity after single and multiple doses of DBPR108; type: in vivo, human (Chinese patients with type 2 diabetes)
# Procedure, shortened: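 Chinese adults with type 2 diabetes (HbA1c 7.0–9.5%, BMI 19–35 kg/m2), 10 per group. Oral tablets of 50, 100 or 200 mg were given fasting, once daily on days 1 and 3–9. Plasma was spun at 1300 ± 50 g, 2–8 °C, 10 min and stored ≤ –60 °C. DPP-4 activity was read on a microplate reader (LLOQ 21.23 μU/mL), with % inhibition taken from baseline.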
# [3] = system: fibroblast activation protein; conditions: cited from earlier work
# [4] = system: DPP‐8; conditions: cited from earlier work
# [5] = system: DPP‐9; conditions: cited from earlier work
# [6] = Safety assessment; type: in vivo, human (Chinese patients with type 2 diabetes)
# Procedure, shortened: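 Treatment-emergent adverse events were recorded as a secondary outcome in all patients dosed at least once. Dosing was oral tablets of 50, 100 or 200 mg, fasting, once daily on days 1 and 3–9. Patients were grouped by the dose actually received.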
# [7] = type: in vivo, human (Chinese patients with type 2 diabetes); conditions: for AUC(0-inf) / AUC(0-t) / AUC / Tmax / Vd/F / half-life / k el / Cmax: human, plasma; for AUC(0-inf) / AUC(0-t) / AUC / Tmax / Vd/F / half-life / k el: oral; for AUC(0-inf): AUCinf; for AUC(0-inf) / AUC(0-t) / AUC / Vd/F / half-life / k el / %AUC_ex,ss / CLss/F / Cmin,ss / %AUC_ex / CL/F: mean (SD); for AUC(0-t): AUClast; for AUC: AUCtau; for Tmax: median (range); for Vd/F: Vz/F; for k el: λz; for Cmax: po
# Procedure, shortened: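 Fasting oral tablets of 50, 100 or 200 mg were given once daily on days 1 and 3–9 (eight doses). Plasma was spun at 1700 ± 50 g, 4 °C, 10 min, acidified with 50% acetic acid (1:100) and stored ≤ –60 °C. Analysis was by validated LC-MS/MS (1.00–2000 ng/mL; LLOQ 1.00 ng/mL). Individual parameters and accumulation ratio came from noncompartmental analysis using actual sampling times.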
# [8] = system: diet-induced obese mice; conditions: DBPR108 in combination with metformin; cited from earlier work
# [9] = target: T1, DPP-4; assay: PK-PD relationship between DPP-4 inhibition and DBPR108 exposure; type: in vivo, human (Chinese patients with type 2 diabetes)
# Procedure, shortened: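 Each patient's plasma drug level (LC-MS/MS) was paired with plasma DPP-4 % inhibition, after one dose and after repeated once-daily oral dosing at 50–200 mg. Linear correlation with exposure was assessed, and inhibition versus concentration was fitted with an Emax model giving Emax and EC50. Only patients with evaluable PK and PD data were included.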
# [10] = system: active GLP-1; assay: Plasma active GLP-1 level after single and multiple doses of DBPR108; type: in vivo, human (Chinese patients with type 2 diabetes); conditions: for Emax,GLP-1 (active GLP-1): mean (SD)
# Procedure, shortened: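 Patients with type 2 diabetes, 10 per group, received oral tablets of 50, 100 or 200 mg fasting, once daily on days 1 and 3–9. Plasma was spun at 1300 ± 50 g, 2–8 °C, 10 min and stored ≤ –60 °C. Active GLP-1 was measured by MSD V-PLEX kit (LLOQ 0.182 pM). Emax and time to Emax were taken per group, and correlation with exposure was checked.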
# [11] = system: DPP‐4; conditions: cited from earlier work
# [12] = single dose of 100 mg, healthy subjects, cited from earlier work
# [13] = system: DPP-4 activity in the plasma; conditions: plasma of humans, rodents, dogs, and monkeys, range over species; cited from earlier work
# [14] = large clinical trials, rare; cited from earlier work
# [15] = system: DPP-4; conditions: 168 h post single dose of 25 mg, healthy Japanese subjects; cited from earlier work
# [16] = multiple doses, range over 50-200 mg groups
# [17] = 50 mg, multiple doses 50 mg once daily
# [18] = 100 mg, multiple doses 100 mg once daily
# [19] = 200 mg, multiple doses 200 mg once daily
# [20] = multiple doses 50 mg once daily
# [21] = multiple doses 100 mg once daily
# [22] = multiple doses 200 mg once daily
# [23] = single dose and multiple doses, 50 mg to 200 mg, linear regression
# T1 sequence (P27487 39-766): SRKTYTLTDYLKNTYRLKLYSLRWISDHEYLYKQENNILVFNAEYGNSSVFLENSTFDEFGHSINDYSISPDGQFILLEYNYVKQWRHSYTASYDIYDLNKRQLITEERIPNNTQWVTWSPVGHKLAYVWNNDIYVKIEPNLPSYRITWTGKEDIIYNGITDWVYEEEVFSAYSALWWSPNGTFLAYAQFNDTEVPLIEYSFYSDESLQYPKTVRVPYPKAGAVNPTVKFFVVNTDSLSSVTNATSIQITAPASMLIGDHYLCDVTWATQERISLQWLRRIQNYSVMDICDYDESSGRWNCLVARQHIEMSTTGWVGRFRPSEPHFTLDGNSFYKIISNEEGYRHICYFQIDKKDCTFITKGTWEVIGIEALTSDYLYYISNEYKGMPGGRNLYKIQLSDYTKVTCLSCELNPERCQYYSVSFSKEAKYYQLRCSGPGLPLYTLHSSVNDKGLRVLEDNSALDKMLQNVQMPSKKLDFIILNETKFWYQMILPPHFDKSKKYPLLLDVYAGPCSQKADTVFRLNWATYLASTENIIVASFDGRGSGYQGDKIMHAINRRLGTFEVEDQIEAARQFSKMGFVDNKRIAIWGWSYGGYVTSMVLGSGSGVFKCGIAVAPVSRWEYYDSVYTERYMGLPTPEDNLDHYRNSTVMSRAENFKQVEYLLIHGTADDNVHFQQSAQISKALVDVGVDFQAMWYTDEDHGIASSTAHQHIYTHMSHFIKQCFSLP
compound,measurement,setting,value
"CC(C)(CC(=O)N1CCCC1)NCC(=O)N1C[C@@H](F)C[C@H]1C#N [DBPR108, (2S,4S)-1-[2-(1,1-dimethyl-3-oxo-3-pyrrolidin-1-yl-propylamino)acetyl]-4-fluoro-pyrrolidine-2-carbonitrile]",IC50,[1],> 50 nM
same,maximum inhibitory efficacy of DPP-4,[2]; [16],62.1 to 89.4%
same,"time to Emax,DPP-4",[2]; [16],3 to 4 h
same,median time to Emax of DPP-4,[2]; single dose 50 mg,2 h
same,median time to Emax of DPP-4,[2]; single dose 100 mg,4 h
same,median time to Emax of DPP-4,[2]; single dose 200 mg,6 h
same,IC50,[3],> 50 nM
same,IC50,[4],> 50 nM
same,IC50,[5],> 50 nM
same,Tolerability,"[6]; 50-200 mg once daily, eight doses",well tolerated
same,Cardiovascular adverse events,[6]; all 30 patients,no cardiovascular adverse events were observed
same,"Severe TEAEs, serious TEAEs, TEAEs leading to treatment interruption or discontinuation",[6]; all 30 patients,"No severe TEAEs, serious TEAEs, or TEAEs leading to treatment interruption or discontinuation occurred"
same,"TEAE white blood cell count increase, n [%]",[6]; all 30 patients,1 [3.3%]
same,Patients with treatment-emergent adverse events (TEAEs),"[6]; all 30 patients, 50-200 mg",20%
same,Dose proportionality of exposure (power model),"[7]; 50 mg to 200 mg, single dose and multiple doses",increased dose proportionally
same,Steady state achieved on,[7]; dosing on days 1 and 3-9,7 days
same,AUC(0-inf),"[7]; 50 mg, single dose 50 mg",792 ng·h/mL
same,AUC(0-t),"[7]; 50 mg, single dose 50 mg",780 ng·h/mL
same,AUC,"[7]; 50 mg, single dose 50 mg",770 ng·h/mL
same,Tmax,"[7]; 50 mg, single dose 50 mg",1.5 h
same,Vd/F,[7]; [17],806 L
same,Vd/F,"[7]; 50 mg, single dose 50 mg",479 L
same,half-life,"[7]; 50 mg, t½, single dose 50 mg",5 h
same,half-life,"[7]; 50 mg, t½,ss, multiple doses 50 mg once daily",8 h
same,k el,[7]; [17],3.56e-05 s⁻¹
same,k el,"[7]; 50 mg, single dose 50 mg",5e-05 s⁻¹
same,AUC(0-inf),"[7]; 100 mg, single dose 100 mg",1530 ng·h/mL
same,AUC(0-t),"[7]; 100 mg, single dose 100 mg",1500 ng·h/mL
same,AUC,"[7]; 100 mg, single dose 100 mg",1450 ng·h/mL
same,Tmax,"[7]; 100 mg, single dose 100 mg",4.5 h
same,Vd/F,[7]; [18],896 L
same,Vd/F,"[7]; 100 mg, single dose 100 mg",1010 L
same,half-life,"[7]; 100 mg, t½, single dose 100 mg",9.6 h
same,half-life,"[7]; 100 mg, t½,ss, multiple doses 100 mg once daily",7.4 h
same,k el,[7]; [18],4.03e-05 s⁻¹
same,k el,"[7]; 100 mg, single dose 100 mg",3.61e-05 s⁻¹
same,AUC(0-inf),"[7]; 200 mg, single dose 200 mg",3400 ng·h/mL
same,AUC(0-t),"[7]; 200 mg, single dose 200 mg",3280 ng·h/mL
same,AUC,"[7]; 200 mg, single dose 200 mg",3120 ng·h/mL
same,Tmax,"[7]; 200 mg, single dose 200 mg",4.5 h
same,Vd/F,[7]; [19],894 L
same,Vd/F,"[7]; 200 mg, single dose 200 mg",1070 L
same,half-life,"[7]; 200 mg, t½, single dose 200 mg",12.3 h
same,half-life,"[7]; 200 mg, t½,ss, multiple doses 200 mg once daily",10.2 h
same,k el,[7]; [19],2.69e-05 s⁻¹
same,k el,"[7]; 200 mg, single dose 200 mg",2.78e-05 s⁻¹
same,Cmax,[7]; 50 mg,151 ng/mL
same,Cmax,[7]; 100 mg,239 ng/mL
same,Cmax,[7]; 200 mg,474 ng/mL
same,"%AUC_ex,ss",[7]; [20],4.48 (4.09) %
same,CLss/F,[7]; [20],76.0 (23.3) L/h
same,"Cmin,ss",[7]; [20],3.2 (1.6) ng/mL
same,"%AUC_ex,ss",[7]; [21],2.33 (3.04) %
same,CLss/F,[7]; [21],76.4 (22.3) L/h
same,"Cmin,ss",[7]; [21],5.6 (2.9) ng/mL
same,"%AUC_ex,ss",[7]; [22],3.17 (3.44) %
same,CLss/F,[7]; [22],64.6 (16.7) L/h
same,"Cmin,ss",[7]; [22],18.3 (16.8) ng/mL
same,Accumulation ratio (Rac),"[7]; multiple doses, range over the 50-, 100-, 200-mg groups",0.85 to 1.3 and 0.85–1.3
same,Steady state reached after,"[7]; once-daily dosing, 50-200 mg",four
same,%AUC_ex,[7]; single dose 50 mg,1.5 (0.9) %
same,CL/F,[7]; single dose 50 mg,66.6 (16.5) L/h
same,%AUC_ex,[7]; single dose 100 mg,2.3 (1.4) %
same,CL/F,[7]; single dose 100 mg,72.9 (26.2) L/h
same,%AUC_ex,[7]; single dose 200 mg,3.2 (3.2) %
same,CL/F,[7]; single dose 200 mg,63.3 (17.0) L/h
same,Glucose tolerability,[8],improved glucose tolerability
same,EC50,"[9]; EC50 (Emax model), after a single administration, DPP-4 inhibition versus plasma concentration",323 nM
same,"Emax,DPP-4 (Emax model)","[9]; after multiple doses, DPP-4 inhibition versus plasma concentration",106.19%
same,Emax,"[9]; read-out: Emax,DPP-4 (Emax model), after a single administration, DPP-4 inhibition versus plasma concentration",120%
same,Emax,"[9]; read-out: Emax,DPP-4 (Emax model), after multiple doses, DPP-4 inhibition versus plasma concentration",106%
same,Correlation between DPP-4 inhibition and DBPR108 exposure,[9]; [23],linear correlation was observed
same,Active GLP-1 levels after administration,"[10]; after DBPR108 administration, 50-200 mg",increased
same,"Emax,GLP-1 (active GLP-1)",[10]; [20],5.7 (2.2) pM
same,"Emax,GLP-1 (active GLP-1)",[10]; [21],6.6 (2.3) pM
same,"Emax,GLP-1 (active GLP-1)",[10]; [22],5.8 (3.2) pM
same,"median time to Emax,GLP-1",[10]; [16],6 to 7 h
same,"median time to Emax,GLP-1",[10]; single dose 50 mg,8 h
same,"Emax,GLP-1 (active GLP-1)",[10]; single dose 50 mg,4.5 (1.6) pM
same,"median time to Emax,GLP-1",[10]; single dose 100 mg,12 h
same,"Emax,GLP-1 (active GLP-1)",[10]; single dose 100 mg,4.8 (1.4) pM
same,"median time to Emax,GLP-1",[10]; single dose 200 mg,12 h
same,"Emax,GLP-1 (active GLP-1)",[10]; single dose 200 mg,5.5 (2.1) pM
same,Correlation between changes in plasma active GLP-1 and DBPR108 exposure,[10]; [23],no linear correlation was noted
same,IC50,[11],15 nM
same,Cmax,[12]; mean (SD),218.8 (101.8) ng/mL
same,t½,[12]; mean (SD),8.2 (8.6) h
same,Tmax,[12]; median (range),4.48 (range 1–6) h
same,IC50,[13],4.1 to 20.4 nM
Cn1c(=O)cc(N2CCC[C@@H](N)C2)n(Cc2ccccc2C#N)c1=O [alogliptin],Risk of pancreatitis,[14],increased risks of pancreatitis were observed
CS(=O)(=O)n1cc2c(n1)CN([C@H]1CO[C@H](c3cc(F)ccc3F)[C@@H](N)C1)C2 [omarigliptin],"Emax,DPP-4",[15],86.0%
N[C@@H](CC(=O)N1CCn2c(nnc2C(F)(F)F)C1)Cc1cc(F)c(F)cc1F [sitagliptin],Risk of pancreatitis,[14],increased risks of pancreatitis were observed
